Consider 11 molecules from ChEMBL document CHEMBL5038597 (J Med Chem, 2021).

Active and inactive are the calls of the source. The rule behind the calls is not given here.

The target in series [1] is T1, Nuclear factor NF-kappa-B complex (Homo sapiens) (UniProt Q00653+P19838+Q04206). In words: Inhibition of LPS-induced NF-kappaB activation in human THP-1 monocytes expressing luciferase gene at 0.01 to 100 nM pretreated for 30 mins followed by LPS stimulation and measured after 24 hrs by bioluminescence analysis. The format is cell-based. As to conditions: dose 0.01-100 nM, time 24.5 hr. A digest of the protocol:
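Secreted luciferase in supernatant read with QUANTI-Luc by bioluminescence, normalized to BCA protein (lum/abs ratio, two replicates), expressed as % of LPS response; mean ± SEM, n = 3.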

The subject of series [2] is THP-1. Kind of series: Anti-inflammatory activity against human THP-1 monocytes assessed as reduction in LPS-induced IFNgamma release at 0.01 nM to 100 nM pretreated for 30 mins followed LPS stimulation and measured after 24 hrs by multiplex chemiluminescence detection method. In kind it is functional. The settings on record: time 24.5 hrs. A digest of the protocol:
(§1)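 THP-1-Lucia NF-κB monocytes (1 × 10⁵/well, 0.1% FBS medium) pretreated 30 min with compound (ethanol stock, final 0.1% ethanol vehicle), then 50 ng/mL LPS for 24 h.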

The test system of series [3] is THP-1. Kind of series: Anti-inflammatory activity against human THP-1 monocytes assessed as reduction in LPS-induced IFNgamma release pretreated for 30 mins followed LPS stimulation and measured after 24 hrs by multiplex chemiluminescence detection method. In kind it is functional, cell-based. The procedure, abridged:
as §1

Series [4] has as its system THP-1. Kind of series: Cytotoxicity against human THP-1 monocytes assessed as LDH release at 0.001 to 1000 nM incubated for 24 hrs in absence of LPS by LDH assay. The format is toxicity, cell-based. As to conditions: thp-1, 24 h, 1 µM, dose 0.001-1000 nM. The procedure, abridged: (§2)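 THP-1-Lucia monocytes (1 × 10⁵/well) exposed 24 h to compound without LPS (1 pM upward; 0.1% ethanol vehicle). Supernatant LDH absorbance at 490 nm with 690 nm background; 2% Triton X-100 lysis defined maximum release, untreated cells spontaneous release; expressed as % LDH release relative to LPS ± SEM, n = 3.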

Series [5] has as its system Mus musculus. Kind of series: Anti-inflammatory activity in zymosan-induced C57BL/6J mouse model of peritonitis assessed as total number of polymorphonuclear cells at 6 ug/kg, ip treated 30 mins prior to zymosan administration and once again 1 hr after zymosan administration and measured 24 hrs post zymosan injection by flow cytometry analysis (reference value: 4.7 +/- 0.5 x10^6 /ml). In kind it is functional. The settings on record: dose 6 µg/kg; time 24.5 hrs. The procedure, abridged:
(§3)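 Male C57BL/6J mice (9 weeks) given zymosan 1 mg/mouse ip (40 mg/kg); compound (2 or 6 μg/kg) or dexamethasone (1 mg/kg) ip 30 min before and 1 h after zymosan. Peritoneal lavage 24 h post-zymosan; cells counted with Turk's solution, stained Ly6G/F4/80/CD11b, PMN as Ly6G⁺ by flow cytometry; % of vehicle + zymosan maximal response; n = 5 mice/group, one-way ANOVA.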
A general note: Flow cytometry measures light scatter and fluorescence of single cells or particles in a stream.

For series [6], the species on record is Mus musculus. Kind of series: Anti-inflammatory activity in zymosan-induced C57BL/6J mouse model of peritonitis assessed as change in monocyte cell count. The format is functional, organism-based.
Series [7] is filed under the species Mus musculus. In words: Anti-inflammatory activity in zymosan-induced C57BL/6J mouse model of peritonitis assessed as change in macrophage cell count. In kind it is functional, organism-based.
Series [8] concerns Mus musculus. In words: Anti-inflammatory activity in C57BL/6J mouse model of carrageenan-induced paw edema assessed as reduction in paw swelling at 2 ug/kg, ip administered 30 mins prior to carrageenan injection. In kind it is functional, organism-based. As to conditions: dose 2.0 µg/kg. A digest of the protocol:
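Male C57BL/6 mice dosed 30 min before intraplantar 50 μL 1% carrageenan (saline in contralateral paw); test compound 2 μg/kg ip, naproxen 50 mg/kg po. Paw thickness difference tracked over time (to 72 h) with a lever gauge as edema index; mean ± SEM, n = 3 mice/group.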

Series [9] has as its system THP-1. Kind of series: Anti-inflammatory activity against human THP-1 monocytes assessed as […] in LPS-induced IL-8 release at 1 nM by multiplex chemiluminescence detection method. In kind it is functional, cell-based. A digest of the protocol:
as §1

In series [10] the test system is Mus musculus. Kind of series: Anti-inflammatory activity in zymosan-induced C57BL/6J mouse model of peritonitis assessed as reduced neutrophil influx at 6 ug/kg, ip treated 30 mins prior to zymosan administration (reference value: 100 %). Details: scale not given: the % may be the effect or the level left. As to conditions: 0.5 h.
For series [11], the system named is Mus musculus. Kind of series: Anti-inflammatory activity in zymosan-induced C57BL/6J mouse model of peritonitis assessed as maximal response at 6 ug/kg, ip treated 30 mins prior to zymosan administration and once again 1 hr after zymosan administration and measured 24 hrs post zymosan injection by flow cytometry analysis (reference value: 100 %). In kind it is functional. The settings on record: dose 6 µg/kg; time 24.5 hrs. The procedure, abridged: as §3

Series [12] relates to THP-1. In words: Cytoprotection against LPS-stimulated human THP-1 monocytes toxicity assessed as fold reduction in LDH release at 0.001 to 1000 nM incubated for 24 hrs by LDH assay. The format is functional. The settings on record: dose 0.001-1000 nM. A digest of the protocol:
(§4)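 Supernatant LDH read at 490 nm minus 690 nm background; maximum release from 2% Triton X-100 lysis; expressed as % LDH release relative to LPS ± SEM, n = 3.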
(In general: LDH leaks from cells whose membrane has failed.)

The species named for series [13] is Mus musculus. In words: Anti-inflammatory activity in zymosan-induced C57BL/6J mouse model of peritonitis assessed as change in polymorphonuclear cell count. In kind it is functional, organism-based. A digest of the protocol:
as §3

The test system of series [14] is Mus musculus. Kind of series: Anti-inflammatory activity in zymosan-induced C57BL/6J mouse model of peritonitis assessed as reduced neutrophil influx at 11 mg/kg, ip treated 1 hr prior to zymosan administration (reference value: 100 %). Details: scale not given: the % may be the effect or the level left. The format is functional.
Series [15] concerns Mus musculus. In words: Anti-inflammatory activity in zymosan-induced C57BL/6J mouse model of peritonitis assessed as maximal response at 1 mg/kg, ip treated 30 mins prior to zymosan administration and once again 1 hr after zymosan administration and measured 24 hrs post zymosan injection by flow cytometry analysis (reference value: 100 %). In kind it is functional. As to conditions: time 24.5 hrs. The procedure, abridged:
as §3

Series [16] has as its system THP-1. Kind of series: Cytotoxicity against human THP-1 monocytes assessed as LDH release at 1 uM incubated for 24 hrs in absence of LPS by LDH assay. The settings on record: thp-1, 24 h. The format is toxicity, cell-based. A digest of the protocol:
as §2

In series [17] the test system is THP-1. Kind of series: Cytoprotection against LPS-stimulated human THP-1 monocytes toxicity assessed as reduction LDH release at 1 uM incubated for 24 hrs by LDH assay. In kind it is functional. The procedure, abridged: as §4
In series [18] the test system is THP-1. Kind of series: Anti-inflammatory activity against human THP-1 monocytes assessed as reduction in LPS-induced IL-1beta release at 0.01 nM to 100 nM pretreated for 30 mins followed LPS stimulation and measured after 24 hrs by multiplex chemiluminescence detection method. The format is functional. The settings on record: time 24.5 hrs. A digest of the protocol:
as §1

The subject of series [19] is THP-1. In words: Cytotoxicity against human THP-1 monocytes assessed as LDH release at 1 pM incubated for 24 hrs in absence of LPS by LDH assay. The settings on record: thp-1, 24 h. In kind it is toxicity, cell-based. A digest of the protocol:
as §2

Series [20] has as its target T1, Nuclear factor NF-kappa-B complex (Homo sapiens). Kind of series: Inhibition of TNFalpha-stimulated NF-kappaB activity (unknown origin) expressed in mouse primary smooth muscle cells at 1 nM pretreated for 30 mins followed by TNFalpha stimulation and incubated for 24 hrs by SEAP reporter gene assay. The format is cell-based. As to conditions: THP-1, time 24.5 hrs. A digest of the protocol:
(§5)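 Mouse primary vascular SMCs in DMEM with 25 mM glucose, serum-restricted (1% FBS) 24 h, transfected 24 h with pNF-κB-SEAP, pretreated 30 min, then TNF-α 1 ng/mL for 24 h; 0.1% ethanol vehicle. Secreted alkaline phosphatase measured in supernatant; fold change vs vehicle, mean ± SEM of 6–8 independent experiments.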

Series [21] deals with THP-1. In words: Anti-inflammatory activity against human THP-1 monocytes assessed as reduction in LPS-induced IFNgamma release at 1 pM pretreated for 30 mins followed LPS stimulation and measured after 24 hrs by multiplex chemiluminescence detection method. The format is functional, cell-based. As to conditions: time 24.5 hrs. The procedure, abridged:
as §1

Series [22] deals with THP-1. In words: Induction of phagocytosis in human THP-1-MF0 macrophages at 100 nM pretreated for 30 mins followed by fluorescently labeled Escherichia coli derived bio-particles addition and measured after 2 hrs. In kind it is functional, cell-based. As to conditions: time 2.5 hrs. The procedure, abridged: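 THP-1 monocytes differentiated with 16 nM PMA 48 h plus 24 h rest; 1 × 10⁵ macrophages/well in 0.1% serum adhered 1.5 h, treated 30 min (1 fM–1 μM), medium replaced with fluorescent E. coli bioparticles for 2 h at 37 °C in dark; trypan blue quench 1 min; bottom-read fluorescence Ex480/Em520; fold change vs vehicle, n = 3.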

A further series has as its system HEK293. Kind of series: Agonist activity at ALX/FPR2 receptor (unknown origin) expressed in HEK-293 cells assessed as increase in calcium flux at 0.01 to 100 nM by Fluo-4 staining based assay. The format is cell-based. The settings on record: Homo sapiens, filed as agonist, dose 0.01-100 nM. The procedure, abridged:
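HEK-293 cells stably double-transfected with ALX/FPR2 and Gαq (Geneticin 500 and Hygromycin 100 μg/mL selection); wild-type HEK-293 as specificity control. Cultured 18 h, loaded with Fluo-4 (37 °C, 1 h), compounds injected in-reader (10 pM–100 nM). Baseline-to-peak calcium fluorescence difference expressed as % of LXA₄ peak; ATP 1 μM and W-peptide 2 nM positive controls; n = 3 independent experiments.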

Series [23] has as its target T1, Nuclear factor NF-kappa-B complex (Homo sapiens). Kind of series: Inhibition of TNFalpha-stimulated NF-kappaB activity (unknown origin) expressed in mouse primary smooth muscle cells at 0.1 nM pretreated for 30 mins followed by TNFalpha stimulation and incubated for 24 hrs by SEAP reporter gene assay. In kind it is cell-based. The settings on record: time 24.5 hrs. The procedure, abridged:
as §5

T1 sequence (P19838 whole entry, looked up): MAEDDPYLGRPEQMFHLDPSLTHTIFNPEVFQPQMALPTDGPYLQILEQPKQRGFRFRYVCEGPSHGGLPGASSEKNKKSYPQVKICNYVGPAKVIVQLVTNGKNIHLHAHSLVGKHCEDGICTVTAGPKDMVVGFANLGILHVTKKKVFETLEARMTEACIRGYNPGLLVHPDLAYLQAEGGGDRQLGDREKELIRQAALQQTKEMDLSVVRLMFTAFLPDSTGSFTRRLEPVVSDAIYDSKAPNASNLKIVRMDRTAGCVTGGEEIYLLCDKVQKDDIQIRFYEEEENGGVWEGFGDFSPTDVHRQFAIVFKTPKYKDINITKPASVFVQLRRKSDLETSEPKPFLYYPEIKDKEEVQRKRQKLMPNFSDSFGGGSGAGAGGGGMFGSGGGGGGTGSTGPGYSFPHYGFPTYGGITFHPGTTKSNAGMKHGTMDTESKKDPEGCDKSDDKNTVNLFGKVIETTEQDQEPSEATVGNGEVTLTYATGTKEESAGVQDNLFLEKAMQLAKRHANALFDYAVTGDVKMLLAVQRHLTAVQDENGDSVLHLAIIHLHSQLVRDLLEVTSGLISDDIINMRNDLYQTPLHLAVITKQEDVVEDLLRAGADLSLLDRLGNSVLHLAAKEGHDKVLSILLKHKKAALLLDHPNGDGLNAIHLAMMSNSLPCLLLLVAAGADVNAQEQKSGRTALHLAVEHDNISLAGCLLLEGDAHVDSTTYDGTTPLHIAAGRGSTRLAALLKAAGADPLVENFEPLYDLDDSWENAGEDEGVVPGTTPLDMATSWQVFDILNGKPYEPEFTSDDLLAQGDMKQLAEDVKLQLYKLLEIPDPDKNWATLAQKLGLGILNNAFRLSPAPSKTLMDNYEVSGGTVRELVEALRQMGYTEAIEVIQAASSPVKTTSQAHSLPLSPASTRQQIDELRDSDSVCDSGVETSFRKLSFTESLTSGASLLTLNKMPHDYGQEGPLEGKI
T1 sequence (Q00653 whole entry, looked up): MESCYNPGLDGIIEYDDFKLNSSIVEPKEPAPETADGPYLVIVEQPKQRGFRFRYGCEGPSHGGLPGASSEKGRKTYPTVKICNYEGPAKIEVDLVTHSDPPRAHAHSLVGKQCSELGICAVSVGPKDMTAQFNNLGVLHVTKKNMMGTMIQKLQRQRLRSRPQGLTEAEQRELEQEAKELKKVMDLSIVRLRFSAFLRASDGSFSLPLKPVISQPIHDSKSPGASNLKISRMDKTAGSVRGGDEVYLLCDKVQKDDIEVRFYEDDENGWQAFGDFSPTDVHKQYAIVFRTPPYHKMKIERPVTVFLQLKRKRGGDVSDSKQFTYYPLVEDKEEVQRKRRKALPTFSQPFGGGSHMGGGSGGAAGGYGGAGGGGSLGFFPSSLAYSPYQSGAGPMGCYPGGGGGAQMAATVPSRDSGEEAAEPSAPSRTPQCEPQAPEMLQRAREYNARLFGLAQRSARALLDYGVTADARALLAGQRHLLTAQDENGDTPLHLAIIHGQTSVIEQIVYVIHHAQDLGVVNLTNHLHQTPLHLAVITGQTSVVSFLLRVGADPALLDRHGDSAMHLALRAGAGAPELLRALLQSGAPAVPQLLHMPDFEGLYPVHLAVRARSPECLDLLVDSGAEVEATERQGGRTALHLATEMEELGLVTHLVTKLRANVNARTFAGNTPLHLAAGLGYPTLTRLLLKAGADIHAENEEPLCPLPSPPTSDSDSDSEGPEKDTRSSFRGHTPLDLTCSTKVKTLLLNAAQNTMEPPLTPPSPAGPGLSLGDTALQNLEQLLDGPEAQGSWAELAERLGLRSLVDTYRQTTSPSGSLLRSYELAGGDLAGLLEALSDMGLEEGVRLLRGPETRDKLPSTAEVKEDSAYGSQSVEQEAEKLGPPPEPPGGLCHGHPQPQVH
T1 sequence (Q04206 whole entry, looked up): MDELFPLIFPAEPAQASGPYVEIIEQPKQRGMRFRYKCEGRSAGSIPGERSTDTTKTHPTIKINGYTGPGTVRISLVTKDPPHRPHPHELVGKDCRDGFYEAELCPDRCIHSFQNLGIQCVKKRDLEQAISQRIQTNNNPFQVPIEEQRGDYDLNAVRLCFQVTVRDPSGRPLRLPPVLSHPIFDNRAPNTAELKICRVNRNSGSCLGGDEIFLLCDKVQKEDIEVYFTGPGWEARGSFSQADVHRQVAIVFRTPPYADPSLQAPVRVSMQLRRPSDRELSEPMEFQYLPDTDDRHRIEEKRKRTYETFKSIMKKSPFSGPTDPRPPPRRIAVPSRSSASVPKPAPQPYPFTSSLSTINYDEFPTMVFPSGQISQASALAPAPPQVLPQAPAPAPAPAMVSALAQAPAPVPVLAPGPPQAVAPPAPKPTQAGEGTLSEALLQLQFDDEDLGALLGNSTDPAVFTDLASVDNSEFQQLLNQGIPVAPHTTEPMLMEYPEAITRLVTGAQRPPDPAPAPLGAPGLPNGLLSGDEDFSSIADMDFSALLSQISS

As for `CCC[C@H](O)c1nc2ccccc2nc1/C=C/[C@@H](O)[C@@H](O)CCCC(=O)OC`, the Imax in series [1] was 30%; in the series with THP-1 [2], 85%. The IC50 (in general, the midpoint of a concentration-inhibition curve) in the series on THP-1 [3] was 1 pM.
For the molecule `CCC[C@@H](O)c1nc2ccccc2nc1/C=C/[C@@H](O)[C@@H](O)CCCC(=O)OC`, the Imax turned out to be 30% in series [1] and 85% in the series with THP-1 [2]. In addition, in the series with THP-1 [4], the Activity entry is recorded as “Non-Toxic”. In addition, in the series on THP-1 [3], the IC50 stood at 1 pM.
As to `CCCCC[C@H](O)c1nc2ccccc2nc1/C=C/[C@H]1OC(C)(C)O[C@H]1CCCC(=O)OC`, the Activity result with THP-1 [4] is on record as “Toxic”.
Regarding `CCCCC[C@@H](O)c1nc2ccccc2nc1/C=C/[C@@H](O)[C@@H](O)CCCC(=O)OC`, the Activity with Mus musculus [5] was 3.2 10^6/ml; in the series with THP-1 [4] it was “Non-Toxic”; with Mus musculus [10] it was 22.5%; in the series with Mus musculus [11] it was 68%. In addition, the outcome in the series listed under Mus musculus [6], in the series listed under Mus musculus [7] and in the series filed under Mus musculus [13] was inactive. The outcome in the series with Mus musculus [8] and in the series with THP-1 [9] was Active. In addition, in the series with THP-1 [12], the “fold change (FC)” value is reported as 1.3.
In the case of `C[C@@H]1C[C@H]2[C@@H]3CCC4=CC(=O)C=C[C@]4(C)[C@@]3(F)[C@@H](O)C[C@]2(C)[C@@]1(O)C(=O)CO` [DEXAMETHASONE], the outcome in the series listed under Mus musculus [6], in the series listed under Mus musculus [7], in the series with THP-1 [17] and in the series filed under Mus musculus [13] was inactive. Also, the Activity with Mus musculus [14] is 33.5%; with Mus musculus [15], 51%; in the series with THP-1 [16], “Non-Toxic”.
`CCCCC[C@H](O)c1nc2ccccc2nc1/C=C/[C@@H](O)[C@@H](O)CCCC(=O)OC`: in series [1], the Imax worked out at 25%. In addition, the result in the series with THP-1 [18] was inactive.
Take `CCCCC[C@@H](O)c1c(/C=C/[C@@H](O)[C@@H](O)CCCC(=O)OC)nc(C)n1C`: in the series on THP-1 [19], the Activity result is “Non-Toxic”.
Consider `CCCCC[C@@H](O)c1ccccc1/C=C/[C@@H](O)[C@@H](O)CCCC(=O)OC`, for which, in [20], the inhibition entry was “Active”. Also, the Activity entry in the series with THP-1 [19] is “Non-Toxic”. Also, the result in the series on THP-1 [21] was inactive.
Regarding `CCCCCCC[C@H](O)c1nc2ccccc2nc1/C=C/[C@@H](O)[C@@H](O)CCCC(=O)OC`, the Activity entry in the series with THP-1 [4] is “Non-Toxic”.
As for `CCCCC[C@H](O)/C=C/C=C\C=C\C=C\[C@@H](O)[C@@H](O)CCCC(=O)O` [LIPOXIN A4], the result with THP-1 [22], in the series on THP-1 [9] and in the series with HEK293 was Active. Besides, the inhibition entry in [23] is “Active”. Also, the Imax with THP-1 [18] worked out at 93%.
Take `CCCCC[C@@H](O)c1nc2ccccc2nc1/C=C/[C@H]1OC(C)(C)O[C@H]1CCCC(=O)OC`: in the series with THP-1 [4], the Activity result was “Toxic”. Also, the outcome with Mus musculus [8] was inactive.
